PGC1a acetyl up: raises PGC1a acetylation signal in U2OS cells; 0.21% of 350,000 active; activation, % at 15.6 µM; AID 651723; U2OS PGC1a acetylation AlphaScreen, overnight;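 active = every replicate reaching activation of at least 50%, whatever the mean replicate activation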;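 note: hits raise the AlphaScreen acetylation signal above neutral controls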
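System – flag-PGC1a/GCN5 U2OS cells · Quantity – 7000 U2OS cells per well · Signal – AlphaScreen proximity luminescence, anti-acetyl-lysine antibody · Schedule – overnight compound treatment, 37 °C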
G6PC hep suppr: PGC-1a acetylation activator altering hepatocyte G6PC expression; shares compounds with PGC1a acetyl up; primary mouse hepatocytes, G6PC mRNA qPCR, forskolin; G6PC suppression (normalized activity, % of positive control; higher = more suppression), % at 26 µM; 240 tested, under 10 active;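 active = dose curves showing G6PC suppression whose half-maximal dose is at most twice the top valid dose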;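 note: G6PC expression relative to GAPDH housekeeping gene as delta delta Ct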
PCK1 hep suppr: PGC-1a acetylation activators affecting PCK1 expression in hepatocytes; PCK1 expression decrease, unspecified at 26 µM; shares compounds with PGC1a acetyl up; 230 tested, under 10 active; primary mouse hepatocytes, PCK1 mRNA qPCR, forskolin-stimulated;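 active = compounds lowering PCK1 expression whose fitted half-maximal concentration is at most twice the top tested dose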;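 note: higher delta delta Ct means lower PCK1 expression so positive values indicate hits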
PGC1a hep suppr: hepatocyte PGC-1a expression change via PGC-1a acetylation activation | AID 743467 | primary mouse hepatocytes, PGC-1a mRNA qPCR, forskolin; top dose 26 µM | shares compounds with PGC1a acetyl up | 240 tested, under 10 active | max activity (PGC-1a expression decrease), %;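 active = compound lowering PGC-1a expression with fitted half-maximal concentration at most twice its top tested dose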
Large screens that a line does not name were inactive (follow-up assays come after a bar, where shown). These entries were drawn from the full list.

COc1ccc2nc(C)cc(N/N=C/c3ccc(F)cc3)c2c1	none
CC(=O)CS(=O)(=O)c1ccc(Oc2ccc(S(=O)(=O)CC(C)=O)cc2)cc1	none
O=C(C[C@@H]1C=C[C@@H](NC(=O)Nc2ccc(F)cc2)[C@@H](CO)O1)NCCN1CCCC1	none
CCS(=O)(=O)c1ccc2oc(Nc3ccccc3Br)nc2c1	none
COc1cc(-c2cnc3c(NC(C)=O)cc(-c4ccccc4CN(C)C)cn23)cc(OC)c1OC	PGC1a acetyl up inconclusive | G6PC hep suppr inactive | PCK1 hep suppr inactive | PGC1a hep suppr inactive
Cc1ccc(S(=O)(=O)NC(CC(C)C)C(=O)N2CCCCCCC2)cc1 (stereo unspecified)	PGC1a acetyl up 64 | G6PC hep suppr inactive | PCK1 hep suppr inactive | PGC1a hep suppr inactive
C=C(C(=O)c1ccccc1)C(C(=C)C(=O)c1ccccc1)c1ccc(OC)cc1	PGC1a acetyl up 160
CC(C)N1CCc2c(sc(NC(=O)C3CCCCC3)c2C(N)=O)C1	none
CCN(CC(=O)NCc1ccc(Cl)cc1)C(=O)CSCC(=O)Nc1ccc(C)cc1	PGC1a acetyl up inconclusive | G6PC hep suppr inactive | PCK1 hep suppr inactive | PGC1a hep suppr inactive
O=C(CCc1nc2ccccc2c(=O)[nH]1)Nc1ccc(N2CCCCC2)cc1	PGC1a acetyl up 100.3 | G6PC hep suppr inactive | PGC1a hep suppr inactive
CCC(=O)N[C@H]1CC[C@H](CCNC(=O)Nc2ccc(C(F)(F)F)cc2)O[C@H]1CO	none
Cc1c(CNCCc2ccc(Cl)cc2)c(C(=O)O)c(C)n1-c1ccccc1	none
O=C(CN1CCC(Cn2cnc3ccccc32)CC1)NCc1ccco1	none (no result: PGC1a acetyl up) | G6PC hep suppr inactive | PCK1 hep suppr inactive | PGC1a hep suppr inactive
C/C(=N/NC(=O)CNC(=O)c1ccccn1)c1ccc([N+](=O)[O-])cc1	none
C[C@@H]1CN([C@H](C)CO)C(=O)c2c(c3ccccc3n2C)-c2ccccc2CO[C@@H]1CN(C)C(=O)[C@H](C)c1ccccc1	PGC1a acetyl up 132.5 | G6PC hep suppr inactive | PCK1 hep suppr inactive | PGC1a hep suppr inactive
CC(=O)c1cccc(-c2ccnc3c2CC(C(=O)Nc2ccc4c(c2)OCO4)O3)c1 (stereo unspecified)	PGC1a acetyl up 57.9
CC1=CC(C)(C)N2C(=O)C3(SCC(=O)N3c3ccc(F)cc3)c3cc(C)cc1c32 (stereo unspecified)	PGC1a acetyl up 93
O=C(Cc1ccccc1)Nc1cccc(-c2nc3ncccc3o2)c1	PGC1a acetyl up 122.2 | G6PC hep suppr inactive | PCK1 hep suppr inactive | PGC1a hep suppr inactive
COc1ccccc1OCCn1c(C(C)O)nc2ccccc21 (stereo unspecified)	PGC1a acetyl up 57
O=S(=O)(NC12CC3CC(CC(C3)C1)C2)c1ccc(F)cc1	PGC1a acetyl up 60 | G6PC hep suppr inactive | PCK1 hep suppr inactive | PGC1a hep suppr inactive
O=[N+]([O-])c1ccc(N2CCN(CC3CCCCC3)CC2)cc1	PGC1a acetyl up 63.2
CCOc1ccc(C(=O)N/N=C(\c2ccccc2)c2ccccn2)cc1	none
Cc1nc(NCCc2ccccc2)c2nnn(Cc3ccccc3Cl)c2n1	none
C=C[C@H]1CN2CCC1C[C@H]2[C@H](O)c1ccnc2ccc(OC)cc12 (stereo partly specified)	none
O=C(CN(Cc1ccc2c(c1)OCO2)C(=O)CNS(=O)(=O)c1ccccc1)NCc1ccco1	none
CN1c2ccccc2C2(C)CCCC3=Cc4cccc([N+](=O)[O-])c4OC312 (stereo unspecified)	PGC1a acetyl up 69
OCC1OC(Oc2c(Br)cc(Br)cc2Br)C(O)C(O)C1O (stereo unspecified)	none
COc1ccc(-n2c(SCC#N)nnc2-c2cccnc2)cc1	none
Cc1ccc(C(=O)c2c[nH]c(C(=O)NCc3cccnc3)c2)cc1	PGC1a acetyl up 75 | G6PC hep suppr inactive | PCK1 hep suppr inactive | PGC1a hep suppr inactive
COc1ccc2c(c1)c(CC(=O)OCC(N)=O)c(C)n2C(=O)c1ccc(Cl)cc1	none
Cn1ncc(N=Cc2ccccc2)c1C(N)=O	none
COc1ccc(C(=O)Sc2nncc3ccccc23)cc1	none
CCn1c(SCC(=O)Nc2ccc(NC(=O)c3ccco3)cc2)nnc1-c1cccs1	PGC1a acetyl up 124 | G6PC hep suppr inactive | PCK1 hep suppr inactive | PGC1a hep suppr inactive
CC(C)c1ccc(/C=N/n2nnnc2Nc2ccccc2)cc1	none
C[C@@H]1CN([C@H](C)CO)C(=O)c2cccc(NC(=O)C3CCCCC3)c2O[C@@H]1CN(C)CC1CCCCC1	none
CC1(Cc2cc(Cl)ccc2C(F)(F)F)C(=O)Nc2ccc(S(=O)(=O)NC3CCCCC3)cc21 (stereo unspecified)	PGC1a acetyl up 86
CCOCCCNc1nc2c(c(=O)n(C)c(=O)n2C)n1CCCc1ccccc1	none
CC(C)[C@H](NC(=O)NCc1cccs1)C(=O)O	none
C[C@@H]1CN([C@@H](C)CO)C(=O)c2cc(/C=C/c3ccccc3)cnc2O[C@@H]1CN(C)Cc1cccnc1	none
COc1ccc(C2CC(=O)N(C)c3ccccc3S2)cc1 (stereo unspecified)	none | G6PC hep suppr inactive | PCK1 hep suppr inactive | PGC1a hep suppr inactive
CC1=CC(=O)C=C(C)C1=NOS(=O)(=O)c1ccccc1	PGC1a acetyl up 61
Cc1nc(N2CCN(S(=O)(=O)c3ccc(F)cc3)CC2)c2c(-c3cccs3)csc2n1	PGC1a acetyl up 82.6 | G6PC hep suppr inactive | PCK1 hep suppr inactive | PGC1a hep suppr inactive
CC(=O)Nc1ccc(NC(=O)CN(c2cc(Cl)ccc2Cl)S(C)(=O)=O)cc1	PGC1a acetyl up 117 | G6PC hep suppr inactive | PGC1a hep suppr inactive
CC(C)c1nc2sc3c(NCc4ccco4)ncnc3c2c2c1COC(C)(C)C2	none
CCCS(=O)(=O)Nc1cccc(-c2nc3cccnc3s2)c1	PGC1a acetyl up inconclusive | G6PC hep suppr inactive | PCK1 hep suppr inactive | PGC1a hep suppr inactive
O=C(C[C@H]1C[C@@H]2c3cc(NS(=O)(=O)c4ccc(F)cc4)ccc3O[C@@H]2[C@@H](CO)O1)N1CCc2ccccc2C1	none
C[C@@H]1CN([C@H](C)CO)C(=O)c2cccc(NC(=O)c3ccc(-c4nccs4)cc3)c2O[C@@H]1CN(C)Cc1ccc(C(=O)Nc2ccccc2N)cc1	none
CCn1cc(C(=O)NCc2cccnc2)c2cc(OC)c(OC)cc2c1=O	none
CCCCCCC1CC(=O)NC(=S)N1 (stereo unspecified)	none
CCOC(=O)C1(Cc2cccc(F)c2)CCN(Cc2ccc(COC)o2)CC1	none
C[C@@H]1CN([C@H](C)CO)C(=O)c2c(c3ccccc3n2C)-c2ccccc2CO[C@@H]1CN(C)C(=O)c1ccc(F)cc1	PGC1a acetyl up 78.2 | G6PC hep suppr inactive | PCK1 hep suppr inactive | PGC1a hep suppr inactive
COc1ccc(-c2cc(-c3ccccc3O)[nH]n2)cc1OC	PGC1a acetyl up 95 | G6PC hep suppr inactive | PCK1 hep suppr inactive | PGC1a hep suppr inactive
C[C@H]1CN([C@@H](C)CO)C(=O)c2cccc(NC(=O)c3ccncc3)c2O[C@H]1CN(C)C(=O)Nc1ccc2c(c1)OCO2	none
Cc1cc(=O)[nH]c(SCC(=O)N2CCc3ccccc3C2)n1	none
c1cncc(CNc2ncnc3ccc(-c4ccoc4)cc23)c1	none
CSc1nsc(SC)c1NC(=O)Nc1ccccc1C	none | G6PC hep suppr inactive | PCK1 hep suppr inactive | PGC1a hep suppr inactive
O=C(Nc1cccc2[nH]ncc12)c1ccc(F)cc1	none
O=C(NC1CCCCC1)c1cccnc1C(=O)O	none | G6PC hep suppr inactive | PCK1 hep suppr inactive | PGC1a hep suppr inactive
O=C(C/C=N/OCc1c(Cl)cccc1Cl)c1cnc(-c2ccccc2)s1	none
C[C@@H]1CN([C@H](C)CO)C(=O)c2c(c3ccccc3n2C)-c2ccccc2CO[C@@H]1CN(C)C(=O)Nc1ccc2c(c1)OCO2	PGC1a acetyl up inconclusive | G6PC hep suppr inactive | PCK1 hep suppr inactive | PGC1a hep suppr inconclusive
CCCCOc1ccc(C(=O)C(CN2CCOCC2)c2ccccc2)cc1 (stereo unspecified)	none
O=C(Nc1ccc(Cl)c(Cl)c1)N[C@@H]1CC[C@H](CCn2cc(C3CC3)nn2)O[C@H]1CO	none
Cc1ccc(-c2nnc(Nc3ccc4c(c3)OCO4)c3ccccc23)cc1S(=O)(=O)NCCO	PGC1a acetyl up 93.9 | G6PC hep suppr inactive | PCK1 hep suppr inactive | PGC1a hep suppr inactive
O=C(CN1CCC(n2nnc3cc(C(F)(F)F)ccc32)CC1)NCc1cccs1	none (no result: PGC1a acetyl up) | G6PC hep suppr inactive | PCK1 hep suppr inactive | PGC1a hep suppr inactive
Cc1ccc(NC(=S)/N=C(\N)Nc2nc(C)c3cc(C)c(C)cc3n2)cc1C	PGC1a acetyl up 66
O=C(Cc1cccs1)N/N=C/C(Br)=C/c1ccccc1	PGC1a acetyl up 81
Cc1nn(CC(=O)Nc2ccc(C(C)C)cc2)c(C)c1[N+](=O)[O-]	none

Bioassay records deposited in PubChem BioAssay by Broad Institute.
